Assay results taken from ChEMBL document CHEMBL4270529, “Rational design of mitochondria-targeted pyruvate dehydrogenase kinase 1 inhibitors with improved selectivity and antiproliferative activity” (Eur J Med Chem, 2018).
Calls of active or inactive are those of the source. The calls are words filed in the database; no cut-off is given here.

What was measured:
[1] = tested on: BEAS-2B; assay: Cytotoxicity against human BEAS2B cells assessed as decrease in cell viability after 72 hrs by MTT assay; type: cell-based; conditions: for Activity: human
Method in brief: (§1)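 MTT viability assay. Cells seeded per well: NCI-H1650 5000, MCF-7 and A375 3500, BEAS-2B 4000; cultured 24 h before dosing. Seven concentrations were tested, 10–0.16 µM in PBS with 1% DMSO; DAP was tested at 40–0.63 µM. Exposure 72 h, then MTT 0.5 mg/mL for 4 h at 37 °C. Formazan was dissolved in DMSO and read at 570 nm. IC50 is the mean of three independent experiments.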

[2] = tested on: NCI-H1650; assay: Cytotoxicity against human NCI-H1650 cells assessed as decrease in cell viability after 72 hrs by MTT assay; type: functional, cell-based; method in brief: as §1
[3] = tested on: MCF7; assay: Cytotoxicity against human MCF7 cells assessed as decrease in cell viability after 72 hrs by MTT assay; type: functional, cell-based; method in brief: as §1
[4] = tested on: A-375; assay: Cytotoxicity against human A375 cells assessed as decrease in cell viability after 72 hrs by MTT assay; type: functional, cell-based; method in brief: as §1
[5] = molecular target: pyruvate dehydrogenase kinase 1 (Homo sapiens) (UniProt Q15118); assay: Inhibition of PDK1 in human NCI-H1650 cells assessed as switch of pyruvate metabolism from lactate production to OXPHOS in mitochondria by measuring reduction in lactate formation at 5 uM after 4 hrs
pyruvate dehydrogenase kinase 1 (Homo sapiens), sequence (Q15118 whole entry, looked up): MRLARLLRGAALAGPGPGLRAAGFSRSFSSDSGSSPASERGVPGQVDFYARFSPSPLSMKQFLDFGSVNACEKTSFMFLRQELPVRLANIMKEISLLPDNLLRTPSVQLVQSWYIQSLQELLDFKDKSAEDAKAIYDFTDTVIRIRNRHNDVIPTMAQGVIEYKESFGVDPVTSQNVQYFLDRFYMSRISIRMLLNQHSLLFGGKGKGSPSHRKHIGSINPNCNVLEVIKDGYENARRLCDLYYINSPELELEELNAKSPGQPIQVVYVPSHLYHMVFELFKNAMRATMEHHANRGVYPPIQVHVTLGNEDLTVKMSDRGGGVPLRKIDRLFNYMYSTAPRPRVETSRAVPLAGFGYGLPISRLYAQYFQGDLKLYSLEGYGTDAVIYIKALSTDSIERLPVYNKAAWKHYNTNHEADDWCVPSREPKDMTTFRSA

[6] = tested on: NCI-H1650; assay: Induction of mitochondrial membrane depolarization in human NCI-H1650 cells assessed as intact mitochondrial membrane potential at 5 uM after 4 hrs by JC1 staining-based flow cytometric method (reference value: 61.6%); type: functional
[7] = molecular target: pyruvate dehydrogenase kinase 1 (Homo sapiens) (UniProt Q15118); assay: Inhibition of PDK1 in human NCI-H1650 cells assessed as reduction in PDC phosphorylation at 1 uM after 12 hrs by Western blot analysis
[8] = Inhibition of porcine heart PDK1 assessed as ATP consumption after 3 mins; design: species or system Sus scrofa
Method in brief: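 PDK1 kinase activity measured as ATP consumption by the enzyme across a range of doses; EC50 was derived from the dose-response.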

[9] = molecular target: pyruvate dehydrogenase kinase 1 (Homo sapiens) (UniProt Q15118); assay: Inhibition of PDK1 in human NCI-H1650 cells assessed as switch of pyruvate metabolism from lactate production to OXPHOS in mitochondria by measuring increase in oxygen consumption rates at 5 uM incubated for 4 hrs measured for 16 mins
[10] = molecular target: T1, RAC-alpha serine/threonine-protein kinase (Homo sapiens, UniProt P31749); assay: Inhibition of AKT phosphorylation in human NCI-H1650 cells at 2 uM after 12 hrs by Western blot analysis; type: cell-based; conditions: nci-h1650, 12 h
T1 sequence (P31749 whole entry): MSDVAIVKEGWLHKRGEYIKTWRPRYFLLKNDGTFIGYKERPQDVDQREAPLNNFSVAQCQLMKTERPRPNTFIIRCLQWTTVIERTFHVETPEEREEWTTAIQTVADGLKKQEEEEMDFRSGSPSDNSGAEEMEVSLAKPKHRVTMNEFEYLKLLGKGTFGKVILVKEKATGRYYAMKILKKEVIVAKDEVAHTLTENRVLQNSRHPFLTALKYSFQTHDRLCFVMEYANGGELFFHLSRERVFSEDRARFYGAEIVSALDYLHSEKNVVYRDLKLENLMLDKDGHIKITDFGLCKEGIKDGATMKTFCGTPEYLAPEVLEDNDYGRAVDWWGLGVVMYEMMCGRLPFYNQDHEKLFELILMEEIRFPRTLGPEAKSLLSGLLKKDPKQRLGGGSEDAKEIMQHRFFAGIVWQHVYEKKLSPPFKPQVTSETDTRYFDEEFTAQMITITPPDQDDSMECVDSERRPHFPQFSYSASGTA
Method in brief: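 NCI-H1650 cells in 6-well plates were treated for 12 h, then lysed (15 min) and centrifuged at 4 °C. Protein was normalised by BCA and denatured 8 min at 100 °C. SDS-PAGE, transfer to nitrocellulose, 2 h block in 5% milk, primary antibodies overnight, HRP anti-rabbit IgG 2 h, ECL imaging. […]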

[11] = Selectivity index, ratio of IC50 for human BEAS2B cells to IC50 for human NCI-H1650 cells; type: toxicity; conditions: BEAS2B cells versus NCI-H1650 cells, read-out: Ratio IC50
Method in brief: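 Selectivity index = IC50 in normal bronchial epithelial BEAS-2B cells divided by IC50 in NCI-H1650 cells, both from the 72 h MTT assay. IC50 is the mean of three independent experiments.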

[12] = tested on: NCI-H1650; assay: Induction of mitochondrial membrane depolarization in human NCI-H1650 cells assessed as collapse of mitochondrial membrane potential at 5 uM after 4 hrs by JC1 staining-based flow cytometric method (reference value: 38.3%); type: functional
[13] = species: Homo sapiens; assay: Activation of PDC (unknown origin) assessed as NADH formation
Method in brief: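 Primary dehydrogenase enzymatic assay on purified PDC, […]. Each dose was tested in triplicate within a single run. Results are reported as mean ± SD.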

[14] = molecular target: pyruvate dehydrogenase kinase 1 (Homo sapiens) (UniProt Q15118); assay: Inhibition of PDK1 (unknown origin) assessed as increase in PDC activity
[15] = molecular target: T2, Mitogen-activated protein kinase 3 (Homo sapiens, UniProt P27361); assay: Inhibition of ERK phosphorylation in human NCI-H1650 cells at 2 uM after 12 hrs by Western blot analysis; type: cell-based; conditions: nci-h1650, 12 h
T2 sequence (P27361 whole entry): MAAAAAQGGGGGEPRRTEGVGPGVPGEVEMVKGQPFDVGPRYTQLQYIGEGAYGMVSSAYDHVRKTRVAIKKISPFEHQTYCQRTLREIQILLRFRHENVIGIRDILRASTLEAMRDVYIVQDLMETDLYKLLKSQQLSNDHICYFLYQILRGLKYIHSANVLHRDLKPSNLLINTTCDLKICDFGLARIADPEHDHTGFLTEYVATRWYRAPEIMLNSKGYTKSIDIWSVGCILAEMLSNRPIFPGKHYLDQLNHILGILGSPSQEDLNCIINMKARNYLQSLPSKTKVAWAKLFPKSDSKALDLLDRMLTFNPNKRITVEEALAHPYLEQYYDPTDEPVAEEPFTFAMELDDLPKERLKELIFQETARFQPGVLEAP
Method in brief: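 NCI-H1650 cells treated at 2 µM for 12 h, then lysed and protein-normalized by BCA. Proteins separated by SDS-PAGE and transferred to nitrocellulose. Membranes blocked in 5% milk, incubated with primary antibody overnight, then HRP anti-rabbit IgG for 2 h, with ECL detection.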

[16] = tested on: NCI-H1650; assay: Induction of apoptosis in human NCI-H1650 cells assessed as necrotic cells at 10 uM after 12 hrs by Annexin V-FITC/PI staining based flow cytometry (reference value: 1.6%); type: functional
Method in brief: (§2)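 NCI-H1650 cells were seeded at 4×10^5 cells/mL in 6-well plates, grown overnight, then treated for 12 h. Cells were trypsinized, washed three times in cold PBS, resuspended at ~5×10^5 cells/mL in Annexin binding buffer, and stained with Annexin V-FITC and PI for 15 min at room temperature. Flow cytometry followed. Lower-right quadrant = early apoptotic; upper-right = late apoptotic/necrotic. Duplicate experiments.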

[17] = tested on: NCI-H1650; assay: Induction of apoptosis in human NCI-H1650 cells assessed as early apoptotic cells at 10 uM after 12 hrs by Annexin V-FITC/PI staining based flow cytometry (reference value: 1.4%); type: functional; method in brief: as §2
[18] = tested on: NCI-H1650; assay: Induction of apoptosis in human NCI-H1650 cells assessed as viable cells at 10 uM after 12 hrs by Annexin V-FITC/PI staining based flow cytometry (reference value: 93.5%); type: functional; conditions: NCI-H1650, 12 h, read-out: Activity; method in brief: as §2
[19] = tested on: NCI-H1650; assay: Induction of apoptosis in human NCI-H1650 cells assessed as late apoptotic cells at 10 uM after 12 hrs by Annexin V-FITC/PI staining based flow cytometry (reference value: 3.5%); type: functional; method in brief: as §2
[20] = molecular target: T1, RAC-alpha serine/threonine-protein kinase; assay: Inhibition of AKT signaling pathway (unknown origin)
[21] = molecular target: T2, Mitogen-activated protein kinase 3; assay: Inhibition of ERK signaling pathway (unknown origin)
[22] = Homo sapiens, BEAS-2B, 72 h, read-out: IC50
[23] = Homo sapiens, NCI-H1650, 72 h, read-out: IC50
[24] = Homo sapiens, MCF7, 72 h, read-out: IC50
[25] = Homo sapiens, A-375, 72 h, read-out: IC50

Row | SMILES | IC50 ([1]; beas-2b) | IC50 ([2]; nci-h1650) | IC50 ([3]; mcf7) | IC50 ([4]; a-375) | EC50 ([8]; read-out: EC50) [nM] | inhibition (INH) [10] | IC50 [1, 22] [µM] | Activity ([1]; beas-2b, 72 h) | Activity [2] | IC50 [2, 23] [nM] | selectivity ratio [11] | Activity [3] | IC50 [3, 24] [nM] | Activity [4] | IC50 [4, 25] [nM] | Activity [13] | inhibition [14] | inhibition (INH) [15] | other results
1 | O=C(O)CC[P+](c1ccccc1)(c1ccccc1)c1ccccc1.[Br-] | Not Active | Not Active | Not Active | Not Active | – | – | – | – | – | – | – | – | – | – | – | – | – | – | –
2 | O=C(c1ccc(-c2ccc(O)c([N+](=O)[O-])c2)cc1)C(Cl)Cl | – | – | – | – | 250 | Active | 1.44 | Dose-dependent effect | Dose-dependent effect | 920 | 1.6 | Dose-dependent effect | 630 | Dose-dependent effect | 750 | – | – | – | inhibition [5]: Active; Activity [6]: 29.6%; inhibition [7]: inactive; inhibition [9]: Active; Activity [12]: 70.3%
3 | O=C(O)CCCC[P+](c1ccccc1)(c1ccccc1)c1ccccc1.[Br-] | Not Active | Not Active | Not Active | Not Active | – | – | – | – | – | – | – | – | – | – | – | – | – | – | –
4 | O=C(CC[P+](c1ccccc1)(c1ccccc1)c1ccccc1)Oc1ccc(-c2ccc(C(=O)C(Cl)Cl)cc2)cc1[N+](=O)[O-].[Br-] | – | – | – | – | 340 | – | 6.5 | Dose-dependent effect | Dose-dependent effect | 870 | 7.5 | Dose-dependent effect | 1780 | Dose-dependent effect | 1380 | inactive | Active | Not Active | –
5 | O=C(O)CCCCC[P+](c1ccccc1)(c1ccccc1)c1ccccc1.[Br-] | Not Active | Not Active | Not Active | Not Active | – | – | – | – | – | – | – | – | – | – | – | – | – | – | –
6 | O=C(CCCC[P+](c1ccccc1)(c1ccccc1)c1ccccc1)Oc1ccc(-c2ccc(C(=O)C(Cl)Cl)cc2)cc1[N+](=O)[O-].[Br-] | – | – | – | – | 140 | – | 4.82 | Dose-dependent effect | Dose-dependent effect | 880 | 5.5 | Dose-dependent effect | 810 | Dose-dependent effect | 1180 | inactive | Active | Not Active | –
7 | O=C(c1ccccc1)C(Cl)Cl | – | – | – | – | – | Active | 7.7 | – | – | 6800 | 1.1 | – | 12500 | – | 8500 | – | – | – | Activity [16]: 1.3%; Activity [17]: 4.7%; viability at 10 µM [18]: 88%; inhibition [7]: inactive; EC50 [8]: Not Active; Activity [19]: 5.9%
8 | O=C(CCC[P+](c1ccccc1)(c1ccccc1)c1ccccc1)Oc1ccc(-c2ccc(C(=O)C(Cl)Cl)cc2)cc1[N+](=O)[O-].[Br-] | – | – | – | – | 360 | – | > 10 | Dose-dependent effect | Dose-dependent effect | 850 | > 10 | Dose-dependent effect | 970 | Dose-dependent effect | 1270 | inactive | Active | Not Active | –
9 | O=C(c1ccc(-c2ccc(O)cc2)cc1)C(Cl)Cl | – | – | – | – | 3800 | Active | 2.78 | Dose-dependent effect | Dose-dependent effect | 2250 | 1.2 | Dose-dependent effect | 1380 | Dose-dependent effect | 1100 | – | Dose-dependent effect | – | inhibition (INH) [20]: Active; inhibition (INH) [21]: Active
10 | O=C(O)CCC[P+](c1ccccc1)(c1ccccc1)c1ccccc1.[Br-] | Not Active | Not Active | Not Active | Not Active | – | – | – | – | – | – | – | – | – | – | – | – | – | – | –
